Data on 19 compounds can be found in ChEMBL document CHEMBL4382220, “Enhancement of the tail hydrophobic interactions within the carbonic anhydrase IX active site via structural extension: Design and synthesis of novel N-substituted isatins-SLC-0111 hybrids as carbonic anhydrase inhibitors and antitumor agents” (Eur J Med Chem, 2019).

In experiment [1] the test system is MDA-MB-231. As to the kind of experiment: Antiproliferative activity against human MDA-MB-231 cells after 48 hrs under hypoxic condition by MTT assay. The class given is functional, cell-based. The note with it: MDA-MB-231, 48 h. Summed up:
(§1)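 MCF-7 and MDA-MB-231 cells (ATCC) grown in DMEM with 10% heat-inactivated FBS, 1% L-glutamine (2.5 mM), 10 mM HEPES, 50 μg/mL gentamycin and 100 μM CoCl2 as hypoxia inducer, 37 C, 5% CO2. MTT read-out after 48 h exposure. IC50 is the concentration giving 50% growth inhibition relative to untreated controls, mean ± S.D. of three separate experiments.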
A general note: Formazan colour is commonly taken as a measure of viable cells.

Experiment [2] relates to MDA-MB-231. As to the kind of experiment: Induction of apoptosis in human MDA-MB-231 cells assessed as necrotic cells after 24 hrs by Annexin V-FITC/propidium iodide staining based flow cytometry (reference value: 0.51%). The class given is functional. In general terms: A flow cytometer gives signals particle by particle.
The target in experiment [3] is Carbonic anhydrase 9 (Homo sapiens, UniProt Q16790).
Experiment [4] has as its system MCF7. Kind of experiment: Antiproliferative activity against human MCF7 cells after 48 hrs under hypoxic condition by MTT assay. The experiment is classed as functional, cell-based. The note with it: MCF7, 48 h. An outline of the steps:
as §1

In experiment [5] the test system is MDA-MB-231. As to the kind of experiment: Induction of apoptosis in human MDA-MB-231 cells assessed as early apoptotic cells after 24 hrs by Annexin V-FITC/propidium iodide staining based flow cytometry (reference value: 0.77%). The class given is functional.
Experiment [6] deals with MDA-MB-231. Kind of experiment: Induction of apoptosis in human MDA-MB-231 cells assessed as late apoptotic cells after 24 hrs by Annexin V-FITC/propidium iodide staining based flow cytometry (reference value: 0.26%). The class given is functional.
Experiment [7] concerns the target Vascular endothelial growth factor receptor 2 (Homo sapiens, UniProt P35968).
Experiment [8] concerns the target Carbonic anhydrase 1 (Homo sapiens, UniProt P00915). Kind of experiment: Inhibition of recombinant human carbonic anhydrase 1 by stopped flow CO2 hydration assay.

Chain of Carbonic anhydrase 1 (P00915 whole entry): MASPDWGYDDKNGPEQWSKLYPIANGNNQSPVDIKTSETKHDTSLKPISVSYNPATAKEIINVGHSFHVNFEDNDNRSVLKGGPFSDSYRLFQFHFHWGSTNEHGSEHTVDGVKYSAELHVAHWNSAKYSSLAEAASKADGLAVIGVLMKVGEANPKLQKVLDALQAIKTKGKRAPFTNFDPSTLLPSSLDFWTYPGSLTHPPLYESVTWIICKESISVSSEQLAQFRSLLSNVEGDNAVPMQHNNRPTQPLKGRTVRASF
Chain of Vascular endothelial growth factor receptor 2 (P35968 whole entry): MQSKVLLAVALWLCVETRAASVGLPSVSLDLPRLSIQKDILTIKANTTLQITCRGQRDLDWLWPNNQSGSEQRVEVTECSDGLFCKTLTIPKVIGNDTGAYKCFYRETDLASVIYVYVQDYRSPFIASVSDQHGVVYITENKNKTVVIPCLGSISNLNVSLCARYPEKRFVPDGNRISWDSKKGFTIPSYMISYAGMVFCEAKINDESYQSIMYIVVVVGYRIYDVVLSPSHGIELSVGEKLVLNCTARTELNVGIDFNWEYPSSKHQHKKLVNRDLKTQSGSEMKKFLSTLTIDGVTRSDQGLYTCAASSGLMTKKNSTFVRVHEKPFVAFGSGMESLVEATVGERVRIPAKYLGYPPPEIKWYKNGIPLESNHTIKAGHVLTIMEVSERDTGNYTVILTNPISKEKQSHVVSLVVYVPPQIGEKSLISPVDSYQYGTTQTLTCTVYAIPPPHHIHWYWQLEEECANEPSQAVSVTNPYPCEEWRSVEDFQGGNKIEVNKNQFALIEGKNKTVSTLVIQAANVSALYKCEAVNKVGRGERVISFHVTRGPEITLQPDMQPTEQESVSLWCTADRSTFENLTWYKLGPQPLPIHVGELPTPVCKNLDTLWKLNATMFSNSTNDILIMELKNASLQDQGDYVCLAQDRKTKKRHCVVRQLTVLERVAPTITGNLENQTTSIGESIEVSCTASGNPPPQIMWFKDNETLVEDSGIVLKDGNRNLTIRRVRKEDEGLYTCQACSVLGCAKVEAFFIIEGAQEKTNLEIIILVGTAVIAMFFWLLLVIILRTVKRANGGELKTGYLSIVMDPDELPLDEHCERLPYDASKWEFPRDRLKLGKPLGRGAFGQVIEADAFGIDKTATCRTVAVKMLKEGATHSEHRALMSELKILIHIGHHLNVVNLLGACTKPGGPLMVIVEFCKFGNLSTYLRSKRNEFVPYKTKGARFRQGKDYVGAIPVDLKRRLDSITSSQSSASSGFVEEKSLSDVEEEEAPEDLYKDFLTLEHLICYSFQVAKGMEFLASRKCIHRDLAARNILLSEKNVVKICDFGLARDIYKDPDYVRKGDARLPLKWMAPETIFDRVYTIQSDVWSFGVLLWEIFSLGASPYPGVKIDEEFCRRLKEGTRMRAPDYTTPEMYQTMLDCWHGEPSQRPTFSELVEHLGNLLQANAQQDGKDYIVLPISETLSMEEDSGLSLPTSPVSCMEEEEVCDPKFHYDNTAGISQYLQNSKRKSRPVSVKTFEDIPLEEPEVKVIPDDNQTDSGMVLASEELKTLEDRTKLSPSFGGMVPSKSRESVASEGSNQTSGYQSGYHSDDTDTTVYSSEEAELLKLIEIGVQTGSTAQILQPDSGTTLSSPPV

Take `CN1C(=O)/C(=N\c2ccc(NC(=O)Nc3ccc(S(N)(=O)=O)cc3)cc2)c2cc(Cl)ccc21`: the IC50 was determined as 7430 nM in experiment [1], 12900 nM in experiment [4] and 261 nM in experiment [7]. For the same compound, the Activity in experiment [2] is listed as 2.47%; in experiment [5], 7.28%; in experiment [6], 11.26%. Besides, the Ki in experiment [3] came out at 5.2 nM; in experiment [8], 407 nM.
As to `NS(=O)(=O)c1ccc(NC(=O)Nc2ccc(/N=C3\C(=O)N(Cc4cccc(F)c4)c4ccc(Br)cc43)cc2)cc1`, the Ki in experiment [3] came out at 61.2 nM; in experiment [8], 4700 nM.
Turning to `Cc1ccc(CN2C(=O)/C(=N\c3ccc(NC(=O)Nc4ccc(S(N)(=O)=O)cc4)cc3)c3cc(Cl)ccc32)cc1`, the Ki in experiment [3] worked out at 43 nM; in experiment [8], 6150 nM.
As for `CCCN1C(=O)/C(=N\c2ccc(NC(=O)Nc3ccc(S(N)(=O)=O)cc3)cc2)c2ccccc21`, the Ki in experiment [3] was found to be 19.6 nM; in experiment [8], 939 nM.
For `NS(=O)(=O)c1ccc(NC(=O)Nc2ccc(/N=C3\C(=O)N(Cc4ccccc4)c4ccc(Cl)cc43)cc2)cc1`, in that order: 86.1 nM and 2500 nM.
In the same order, the values of `N#Cc1ccc(CN2C(=O)/C(=N\c3ccc(NC(=O)Nc4ccc(S(N)(=O)=O)cc4)cc3)c3cc(Br)ccc32)cc1` are 36.9 nM and 5840 nM.
Consider `CCCN1C(=O)/C(=N\c2ccc(NC(=O)Nc3ccc(S(N)(=O)=O)cc3)cc2)c2cc(Br)ccc21`, for which the results for the Ki in experiment [3] and in experiment [8] were 26.7 nM and 2960 nM, respectively.
In the same order, the values of `NS(=O)(=O)c1ccc(NC(=O)Nc2ccc(/N=C3\C(=O)N(Cc4ccccc4)c4ccc(Br)cc43)cc2)cc1` are 41.2 nM and 5890 nM.
Take `COc1cccc2c1C(=O)c1c(O)c3c(c(O)c1C2=O)C[C@@](O)(C(=O)CO)C[C@@H]3O[C@H]1C[C@H](N)[C@H](O)[C@H](C)O1` [DOXORUBICIN]: the IC50 in experiment [1] is 8500 nM.
Turning to `CN1C(=O)/C(=N\c2ccc(NC(=O)Nc3ccc(S(N)(=O)=O)cc3)cc2)c2cc(Br)ccc21`, the Ki turned out to be 9.2 nM in experiment [3] and 1960 nM in experiment [8].
`N#Cc1ccc(CN2C(=O)/C(=N\c3ccc(NC(=O)Nc4ccc(S(N)(=O)=O)cc4)cc3)c3ccccc32)cc1`: the IC50 is 23200 nM in experiment [1], 5970 nM in experiment [4] and 207 nM in experiment [7]. The results for the Ki in experiment [3] and in experiment [8] were 9.7 nM and 2290 nM, respectively.
For `CCCN1C(=O)/C(=N\c2ccc(NC(=O)Nc3ccc(S(N)(=O)=O)cc3)cc2)c2cc(Cl)ccc21`, in that order: 25600 nM, 7360 nM, 384 nM, 8.2 nM and 607 nM.
Turning to `NS(=O)(=O)c1ccc(NC(=O)Nc2ccc(/N=C3\C(=O)N(Cc4ccccc4)c4ccccc43)cc2)cc1`, the inhibition constant (Ki) in experiment [3] is 73.2 nM; in experiment [8], 641 nM.
In the same order, the values of `N#Cc1ccc(CN2C(=O)/C(=N\c3ccc(NC(=O)Nc4ccc(S(N)(=O)=O)cc4)cc3)c3cc(Cl)ccc32)cc1` are 34.7 nM and 8290 nM.
In the case of `NS(=O)(=O)c1ccc(NC(=O)Nc2ccc(/N=C3\C(=O)N(Cc4cccc(F)c4)c4ccccc43)cc2)cc1`, the results for the Ki in experiment [3] and in experiment [8] were 54.5 nM and 2070 nM, respectively.
For `Cc1ccc(CN2C(=O)/C(=N\c3ccc(NC(=O)Nc4ccc(S(N)(=O)=O)cc4)cc3)c3cc(Br)ccc32)cc1`, in that order: 26.4 nM and 4640 nM.
In the same order, the values of `CN1C(=O)/C(=N\c2ccc(NC(=O)Nc3ccc(S(N)(=O)=O)cc3)cc2)c2ccccc21` are 25.1 nM and 898 nM.
For the compound `Cc1ccc(CN2C(=O)/C(=N\c3ccc(NC(=O)Nc4ccc(S(N)(=O)=O)cc4)cc3)c3ccccc32)cc1`, the IC50 amounted to 48900 nM in experiment [1], 11800 nM in experiment [4] and 462 nM in experiment [7]. The Ki in experiment [3] was determined as 4.7 nM; in experiment [8], 6570 nM.
For the compound `NS(=O)(=O)c1ccc(NC(=O)Nc2ccc(/N=C3\C(=O)N(Cc4cccc(F)c4)c4ccc(Cl)cc43)cc2)cc1`, the results for the Ki in experiment [3] and in experiment [8] were 58.8 nM and 5100 nM, respectively.

The IC50 is the midpoint of a concentration-inhibition curve. The Ki is a dissociation constant, usually derived from enzyme kinetics or from competition with a known ligand.
